Results published in ChEMBL document CHEMBL1130397, “Structure-activity relationships of (4-acylpyrrol-2-yl)alkanoic acids as inhibitors of the cytosolic phospholipase A2: variation of the substituents in positions 1, 3, and 5” (J Med Chem, 1997).
The source made the active and inactive calls. The calls are words filed in the database; no cut-off is given here.

Key:
[1] = Percentage platelet cell lysis at 33 uM measured by turbidimetry.; assay type: functional, Bos taurus
Procedure, shortened: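 Turbidimetric lysis: ETYA solution, then test compound or solvent control, then bovine platelet suspension and calcium chloride at 37 °C. After dilution with phosphate-buffered saline, absorbance read at 800 nm; lysis lowers absorbance. Compounds dissolved in DMSO or DMSO–0.05 M ethanolic NaOH (1+1). Performed within 36 h of platelet isolation; platelets kept at 4 °C.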

[2] = biological target: T1, Cytosolic phospholipase A2 (Bos taurus, UniProt A4IFJ5); test: Inhibition of cPLA2 measuring Calcium ionophore A-23,187-induced arachidonic acid release from bovine platelets with HPLC/UV detection.; assay type: functional
T1 sequence (A4IFJ5 whole entry): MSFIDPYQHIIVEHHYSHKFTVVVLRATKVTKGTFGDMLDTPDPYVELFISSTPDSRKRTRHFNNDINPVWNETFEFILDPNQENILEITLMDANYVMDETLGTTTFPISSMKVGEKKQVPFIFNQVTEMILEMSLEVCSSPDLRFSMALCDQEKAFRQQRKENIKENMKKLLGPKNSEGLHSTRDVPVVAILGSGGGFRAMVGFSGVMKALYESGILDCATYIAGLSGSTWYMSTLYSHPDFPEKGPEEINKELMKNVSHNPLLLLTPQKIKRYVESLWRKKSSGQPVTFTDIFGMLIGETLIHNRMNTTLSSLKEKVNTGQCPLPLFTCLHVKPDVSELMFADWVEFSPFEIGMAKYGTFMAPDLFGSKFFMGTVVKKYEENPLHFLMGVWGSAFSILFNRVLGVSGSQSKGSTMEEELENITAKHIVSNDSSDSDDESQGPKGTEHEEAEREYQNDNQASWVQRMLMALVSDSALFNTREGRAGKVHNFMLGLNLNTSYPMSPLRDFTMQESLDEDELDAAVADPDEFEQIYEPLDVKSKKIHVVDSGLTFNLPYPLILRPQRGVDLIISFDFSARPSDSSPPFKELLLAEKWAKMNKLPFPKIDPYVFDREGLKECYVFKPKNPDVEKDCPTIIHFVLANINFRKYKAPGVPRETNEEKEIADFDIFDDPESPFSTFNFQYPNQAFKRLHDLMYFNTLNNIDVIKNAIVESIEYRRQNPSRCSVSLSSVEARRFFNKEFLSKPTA
Procedure, shortened: (§1)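 Bovine platelet suspension stimulated with calcium ionophore A23187; released arachidonic acid quantified by HPLC/UV. Test compounds in DMSO, or DMSO–0.05 M ethanolic NaOH, added after platelets in the latter case to protect ETYA. Assays run within 36 h of platelet isolation; platelets stored at 4 °C. Values averaged from at least two runs, error within ±20%.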

[3] = biological target: T1, Cytosolic phospholipase A2; test: Inhibition of cPLA2 measuring Calcium ionophore A-23,187-induced arachidonic acid release from bovine platelets with HPLC/UV detection; assay type: functional; procedure, shortened: as §1
[4] = system: Cytosolic phospholipase A2 (Bos taurus); test: Inhibition of cPLA2 measuring Calcium ionophore A-23,187-induced arachidonic acid release from bovine platelets with HPLC/UV detection. at 3.3 uM concentration.
[5] = system: Cytosolic phospholipase A2 (Bos taurus); test: Inhibition of cPLA2 measuring Calcium ionophore A-23,187-induced arachidonic acid release from bovine platelets with HPLC/UV detection; 0% inhibition at 3.3 uM concentration.
[6] = Ability of arachidonic acid release at 10 uM; assay type: functional; procedure, shortened: as §1
[7] = system: Cytosolic phospholipase A2 (Bos taurus); test: Inhibition of cPLA2 measuring Calcium ionophore A-23,187-induced arachidonic acid release from bovine platelets with HPLC/UV detection; Not active at 20 uM
[8] = system: Cytosolic phospholipase A2 (Bos taurus); test: Inhibition of cPLA2 measuring Calcium ionophore A-23,187-induced arachidonic acid release from bovine platelets with HPLC/UV detection.; NA = 0% inhibition at 3.3 uM
[9] = 33 uM, in the assay text read “at 33 uM” for “at 10 uM”

Compound	IC50 ([2]; read-out: IC50) [µM]	Lysis [1] [%]	also measured
CCCCC/C=C\C/C=C\C/C=C\C/C=C\CCCC(=O)C(F)(F)F [ARACHIDONYL TRIFLUOROMETHYLKETONE]	–	31	–
CCCCCCCCCCCCCCCCCC(=O)c1c(C)c(CC(=O)O)n(Cc2ccccc2)c1C	7	32	–
CCCCCCCCCCCC(=O)c1c(C)c(CCC(=O)O)n(CCCCC(=O)O)c1C	–	0	IC50 [3]: 3.9 µM
CCCCCCCCCCCCCCCCCC(=O)c1c(C)c(CCC(=O)O)n(Cc2ccc(OC)cc2)c1C	–	12	inhibition [4]: 31%
CCCCCCCCCCCC(=O)c1c(C)c(CC(=O)O)n(CCCCCCC(=O)O)c1C	–	0	IC50 [3]: 5.6 µM
CCCCCCCCCCCC(=O)c1c(C)c(CCC(=O)O)n(C)c1C	–	0	IC50 [3]: 13 µM
CCCCCCCCCCCCCCCCCC(=O)c1c(C)c(CC(=O)O)n(C)c1Cc1ccccc1	12	0	–
CCCCCCCCCCCCCCCCCC(=O)c1c(C)c(CCC(=O)O)n(Cc2ccc(C(F)(F)F)cc2)c1C	–	13	inhibition [5]: inactive
CCCCCCCCCCCCCCCCCC(=O)c1c(C)c(CCC(=O)O)n(Cc2ccc(C(N)=O)cc2)c1C	–	0	inhibition [4]: 44%
CCCCCCCCCCCCCCCCCC(=O)c1c(C)c(CC(=O)O)n(CC)c1C	9	10	–
CCCCCCCCCCCCCCCCCC(=O)c1c(C)c(CC(=O)O)n(CCCCCCC)c1C	–	19	IC50 [2]: Not Active
CCCCCCCCCCCCCCCCCC(=O)c1c(C)c(CC(=O)O)n(C)c1C	10	0	–
CCCCCCCCCCCCCCCCCC(=O)c1c(C)c(CCC(=O)O)n(CCCCCCO)c1C	–	0	inhibition [4]: 20%
CCCCCCCCCCCCCCCCCC(=O)c1c(Cc2ccccc2)c(CC(=O)O)n(Cc2ccccc2)c1C	–	24	Activity ([6]; 10 uM): 1.3 fold
CCCCCCCCCCCCCCCCCC(=O)c1c(C)c(CCC(=O)O)n(Cc2ccc(C(=O)O)cc2)c1C	–	57	inhibition [4]: 47%
CCCCCCCCCCCC(=O)c1c(C)c(CCC(=O)O)n(CCCCCCCC(=O)O)c1C	–	0	IC50 [3]: 3.6 µM
CCCCCCCCCCCCCCCCCC(=O)c1c(C)c(CC(=O)O)n(Cc2ccc(C)cc2)c1C	9	29	–
CCCCCCCCCCCC(=O)c1c(C)c(CCC(=O)O)n(CCC(=O)O)c1C	–	0	IC50 [3]: 8 µM
CCCCCCCCCCCC(=O)c1c(C)c(CC(=O)O)n(CCCCCCCC(=O)O)c1C	–	0	IC50 [3]: 3.7 µM
CCCCCCCCCCCCCCCCCC(=O)c1c(C)c(CC(=O)O)n(C)c1CCCCCCCCCCCC	–	0	Activity [6, 9]: 1.5 fold
CCCCCCCCCCCCCCCCCC(=O)c1c(C)c(CCC(=O)O)n(CCCCCC(=O)O)c1C	–	54	inhibition [4]: 52%
CCCCCCCCCCCCCCCCCC(=O)c1c(C)c(CCC(=O)O)n(Cc2ccc(O)cc2)c1C	–	0	inhibition [4]: 30%

Compound	IC50 ([2]; read-out: IC50) [µM]	Lysis [1] [%]	also measured
CCCCCCCCCCCCCCCCCC(=O)c1c(C)c(CCC(=O)O)n(CCC)c1C	11	0	–
CCCCCCCCCCCCCCCCCC(=O)c1c(C)c(CCC(=O)O)n(CC)c1C	11	0	–
CCCCCCCCCCCCCCCCCC(=O)c1c(C)c(CCC(=O)O)n(CCCCCC(=O)N(C)C)c1C	–	67	inhibition [4]: 38%
CCCCCCCCCCCC(=O)c1c(C)c(CC(=O)O)n(C)c1C	–	0	IC50 [3]: 11 µM
CCCCCCCCCCCCCCCCCC(=O)c1c(C)c(CCC(=O)O)n(Cc2ccc(C(=O)N(C)C)cc2)c1C	–	42	inhibition [4]: 34%
CCCCCCCCCCCCCCCCCC(=O)c1c(C)c(CCC(=O)O)n(Cc2ccc(C#N)cc2)c1C	–	26	inhibition [4]: 15%
CCCCCCCCCCCCCCCCCC(=O)c1c(C)c(CCC(=O)O)n(Cc2ccc(C)cc2)c1C	–	14	IC50 [7]: Not Active; inhibition [5]: inactive
CCCCCCCCCCCC(=O)c1c(C)c(CCC(=O)O)n(CCCCCCC(=O)O)c1C	–	0	IC50 [3]: 3.8 µM
CCCCCCCCCCCCCCCCCC(=O)c1c(C)c(CC(=O)O)n(CCC)c1C	8	34	–
CCCCCCCCCCCCCCCCCC(=O)c1c(CCCCCCCCCCCC)c(CC(=O)O)n(C)c1C	–	0	Activity [6, 9]: 1.5 fold
CCCCCCCCCCCC(=O)c1c(C)c(CCC(=O)O)n(CCCCCC(=O)O)c1C	–	0	IC50 [3]: 3.4 µM
CCCCCCCCCCCCCCCCCC(=O)c1c(C)c(CCC(=O)O)n(CCCCCC#N)c1C	–	39	inhibition [4]: 40%
CCCCCCCCCCCCCCCCCC(=O)c1cc(CC(=O)O)n(C)c1	15	0	–
CCCCCCCCCCCCCCCCCC(=O)c1c(C)c(CC(=O)O)n(CCCCCCCCCCCC)c1C	–	0	Activity [6, 9]: 1.5 fold
CCCCCCCCCCCC(=O)c1c(C)c(CC(=O)O)n(CCCCCCCCC(=O)O)c1C	–	21	IC50 [3]: 3.3 µM
CCCCCCCCCCCCCCCCCC(=O)c1c(C)c(CCC(=O)O)n(CCCCCC)c1C	–	10	IC50 [7]: Not Active; inhibition [8]: inactive
CCCCCCCCCCCCCCCCCC(=O)c1c(C)c(CCC(=O)O)n(CCCCCCN(C)C)c1C	–	0	inhibition [4]: 33%
CCCCCCCCCCCCCCCCCC(=O)c1c(C)c(CCC(=O)O)n(Cc2ccc(Cl)cc2)c1C	–	13	inhibition [5]: inactive
CCCCCCCCCCCC(=O)c1c(C)c(CC(=O)O)n(CCCCCC(=O)O)c1C	–	0	IC50 [3]: 11 µM
CCCCCCCCCCCCCCCCCC(=O)c1cc(CCC(=O)O)n(C)c1	14	0	–
CCCCCCCCCCCCCCCCCC(=O)c1c(C)c(CCC(=O)O)n(C)c1C	13	0	–

Continued, in another order:

IC50 ([2]; read-out: IC50) [µM]	Compound	Lysis [1] [%]	also measured
12	CCCCCCCCCCCCCCCCCC(=O)c1c(C)c(CCC(=O)O)n(Cc2ccccc2)c1C	19	inhibition [4]: 20%
13	CCCCCCCCCCCCCCCCNC(=O)[C@@H]1CCCN1	0	–
> 10	CCCCCCCCCCCCCCCCCC(=O)c1c(C)c(CC(=O)O)n(CCCCCC)c1C	37	–
10	CCCCCCCCCCCCCCCCCC(=O)c1c(C)c(CCC(=O)O)n(CCCCC)c1C	13	inhibition [4]: 23%
10	CCCCCCCCCCCCCCCCCC(=O)c1c(Cc2ccccc2)c(CC(=O)O)n(C)c1C	22	–
